JNK3 inh = blocks human JNK3 kinase activity. purified JNK3 kinase activity, HTS. 60,000 tested, 0.61% active. inhibition, % at 8 µM; in the data active = inhibition above about 17%
PKA inh = PKA (human) kinase inhibition | inhibition, % at 6 µM | 65,000 tested, 0.1% active | PKA Kemptide phosphorylation, Kinase-Glo ATP luminescence | P17612 | AID 524;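 active = inhibition above the screen-wide mean inhibition plus 3 SD, cut at about 21% in these data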
RORA act = RORA (human) activation; 65,000 tested, 1.5% active; CHO-K1 Gal4-RORA LBD luciferase reporter, luminescence; percent increase over mock-subtracted basal signal; AID 560; activation, % at 10 µM; P35398;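 active = activation above the mean of all tested compounds plus 3 SD, cut at about 49% in these data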
SF1 activator = activates the human nuclear receptor SF-1. AID 522. 65,000 tested, 1.9% active. activation, % at 10 µM. CHO-K1 Gal4-SF-1 LBD luciferase reporter; % increase over DMSO SF-1-specific signal;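 active = activation above the mean activation of all tested compounds plus 3 SD, cut at about 50% in these data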
Target sequence (Q13285 whole entry, looked up, the tested form may be a part): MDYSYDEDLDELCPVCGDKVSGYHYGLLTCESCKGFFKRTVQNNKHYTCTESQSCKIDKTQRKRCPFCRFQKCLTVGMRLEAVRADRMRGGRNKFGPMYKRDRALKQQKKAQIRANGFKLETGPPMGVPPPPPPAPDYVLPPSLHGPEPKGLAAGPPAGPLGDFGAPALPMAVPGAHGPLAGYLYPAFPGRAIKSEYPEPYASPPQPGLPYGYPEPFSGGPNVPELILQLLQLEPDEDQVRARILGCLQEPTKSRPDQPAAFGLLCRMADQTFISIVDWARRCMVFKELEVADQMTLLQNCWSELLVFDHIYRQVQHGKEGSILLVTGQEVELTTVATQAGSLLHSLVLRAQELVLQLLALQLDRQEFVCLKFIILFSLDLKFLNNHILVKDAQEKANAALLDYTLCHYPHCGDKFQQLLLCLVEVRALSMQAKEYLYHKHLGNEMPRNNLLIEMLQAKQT
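Material: Gal4–SF-1 LBD one-hybrid luciferase reporter in CHO-K1 cells | Amount: 4,000 cells per well | Compound dosing: 10 µM single point, 1% DMSO | Schedule: 20 h compound treatment, 37 °C | Measured by: SteadyLite luciferase luminescence | Evaluation: Percent activation versus DMSO | Control set: DMSO-treated SF-1-transfected cells as negative, DMSO-treated mock-transfected cells lacking SF-1 as background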
MT1-MMP txn act = activates MT1-MMP transcription; activation factor at 10 µM; 86,000 tested, 0.16% active; AID 750; HT1080 MT1-MMP promoter luciferase reporter, luminescence, overnight; hits give high values;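 active = activation factor of at least 2 for MT1-MMP transcription at 10 µM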
ROCK2 blocker = blocks human Rho kinase 2 activity | O75116 | purified ROCK2, Kinase-Glo ATP depletion luminescence | inhibition, % at 6 µM | 60,000 tested, 0.35% active;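 active = inhibition above the screen-wide mean inhibition plus 3 SD, cut at about 18% in these data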
Hits are given with their value; – = inactive; · = not tested or not shown. Hits are enriched below; roughly 2.5% of the tested compounds scored in any of these assays.

SMILES	JNK3 inh	PKA inh	RORA act	SF1 activator	MT1-MMP txn act	ROCK2 blocker
CCCC[C@H]1C[C@@H]1[C@@H]1N(P(=O)(c2ccccc2)c2ccccc2)[C@](CO)(c2ccccc2)CC12CC2	·	·	·	·	–	·
COCCn1c(SCC(=O)N2CCCC2)nnc1-c1ccoc1C	–	–	–	–	–	–
COc1ccc(C(=O)Nc2nnc(C(F)(F)F)s2)cc1	–	–	–	57	–	–
COC(=O)c1ccc(C(NC(=O)OCc2ccccc2)/C(C)=C/[C@@H](C)C(=O)NCc2cc(F)cc(F)c2)cc1 (stereo not given in full)	·	·	·	·	–	·
O=C(c1cccc2c1-c1ccccc1/C2=N/O)N1CCCCC1	26.4	–	–	–	–	–
N#Cc1cc2ccccc2nc1SCc1ccccn1	–	–	71	67	–	–
Nc1ccc(-c2cc(N)n(-c3ccccc3)n2)cc1	–	–	–	–	–	–
Clc1ccc(Nc2nc(-c3ccncc3)cs2)cc1	·	·	·	·	–	·
c1coc(C2Nc3ccccc3-c3nc4ccccc4n32)c1 (stereo not given)	·	–	70.7	75.5	–	·
Fc1ccccc1CSc1nnc(-c2ccccc2)o1	–	–	–	58	–	–
CC(=O)Nc1cccc(-c2nnc(-c3ccccc3)o2)c1	·	–	–	50.6	–	·
CCN(CC)C(C)C(=O)NCC1(c2ccccc2)CCOCC1 (stereo not given)	·	·	·	·	–	·
COc1cccc(C(=O)Nc2cccc(-c3nnc(-c4ccccc4)o3)c2)c1	–	–	–	92.1	–	–
O=C(Nc1ccccc1)N1CCC(c2ccccc2)C1 (stereo not given)	–	–	–	68.4	–	–
COC(=O)c1cc2c(C)nn(-c3ccccc3)c2s1	–	–	–	–	–	–
CCc1c(C)[nH]c2nc3ccccc3n2c1=O	·	·	·	·	–	·
O=C(c1ccc(-c2ccccc2)cc1)N1CCC(C(=O)N2CCCC2)CC1	–	–	–	–	–	–
O=C(COc1ccccc1)Nc1ccc(-c2nnc(-c3ccco3)o2)cc1	–	–	–	65.7	–	–
Nc1cc(C(=O)O)ccc1Nc1ccccc1	–	–	–	–	–	–
O=C(Nc1cccnc1)c1ccc(COc2ccccc2Br)o1	20.7	–	–	–	–	–
CCCCC(=O)Nc1nnc(C)s1	–	–	–	–	–	–
COc1ccc2c(c1)C(=O)c1ccccc1CO2	·	·	·	·	–	·
CCC1C(=O)n2nc(-c3ccccc3)cc2N=C1C (stereo not given)	–	–	–	91	–	–
COC(=O)c1sc(NC(=O)c2ccco2)nc1C	–	–	–	50	–	–
O=C(NCCSCc1ccco1)Nc1ccc(Cl)cc1	–	–	–	65.0	–	–
SMILES	JNK3 inh	PKA inh	RORA act	SF1 activator	MT1-MMP txn act	ROCK2 blocker
CCN(CCCNC(=O)COc1cc(=O)n(CC)c2ccccc12)Cc1ccccc1	–	–	–	–	–	–
O=c1cc(-c2ccccc2)[nH]c2nc3ccccc3n12	19.0	–	–	–	–	–
COC(=O)c1ccccc1NC(=O)CSc1nnnn1C1CCCCC1	–	–	–	–	–	–
COc1ccc(C(=O)c2sc(NC(C)C)nc2N)cc1OC	–	–	–	–	–	–
COc1cccc(NC(=O)c2nnn(CCc3ccccc3)c2N)c1	–	–	53.1	83.8	–	–
COc1cc2c(cc1NC(=O)c1ccc3c(c1)OCO3)oc1ccccc12	–	–	–	54	2.1	–
O=C(CSc1ncnc2c1oc1ccccc12)c1cccs1	–	–	–	70.6	–	–
CCCCC(CC)CNC(=O)C1C2C=CC(C2)C1C(=O)O (stereo not given)	·	·	·	·	2.1	·
N#Cc1c(/N=C/N2CCOCC2)sc2c1CCCCC2	–	–	91	83	–	–
CC(C)(C)C(=O)Nc1cccc(-c2nnc(-c3cccc(NC(=O)C(C)(C)C)c3)o2)c1	·	·	·	·	–	·
COC(=O)c1ccc(C(/C=C/[C@@H](C)C(=O)NCc2cc(C)n(C)n2)NC(=O)OCc2ccccc2)cc1 (stereo not given in full)	·	·	·	·	–	·
C[Si](C)(C)C#Cc1ccccc1NC(=S)Nc1ccccc1	·	·	·	·	–	·
Clc1nc(NCc2cccnc2)nc(N2CCOCC2)n1	·	·	·	·	–	·
Cn1nnc2c(NCc3ccco3)nccc21	·	–	–	–	–	·
COc1ccc(-n2ncc3c(NCCCN4CCOCC4)ncnc32)cc1	–	–	–	53	–	–
COc1cccc(NC(=O)c2nnn(Cc3ccc(Br)cc3F)c2N)c1	–	–	58.3	–	–	–
C/C(=C\C1CCCCC1)C(NC(=O)c1cccnc1)c1ccc(-c2ccccc2)cc1 (stereo not given)	·	·	·	·	–	·
COc1ccc(-c2nnc(-c3ccc(Br)o3)o2)cc1OC	25	–	–	–	–	–
O=C(NCc1cccnc1)c1ccc(COc2ccccc2Br)o1	–	–	–	–	–	–
Cn1c(CSCc2ccc(F)cc2)nnc1SCC(=O)Nc1nccs1	–	–	–	–	–	–
COc1ccc2nc(-c3ccccc3)[nH]c2c1	–	–	–	–	–	–
COC(=O)c1ccc(Cn2c(O)c(N=O)c3ccccc32)o1	20.4	–	–	–	–	–
Cc1ccc(-c2noc(C3CCCN(C(=O)c4ccccc4)C3)n2)o1 (stereo not given)	–	–	50.0	–	–	–
CC(C)N1CC(O)=C(c2nc3ccccc3[nH]2)C1=N	–	–	50.0	–	–	–
CCCCCCN(C(=O)CCCCCN1C(=O)NC(C2CC2)C(C(=O)OCc2ccccc2)=C1C)C(C(=O)NCCCC)c1ccc(OCC(=O)OC)c(C(=O)OC)c1 (stereo not given)	·	·	·	·	–	·
SMILES	JNK3 inh	PKA inh	RORA act	SF1 activator	MT1-MMP txn act	ROCK2 blocker
Cc1cc(C)n2nc(Nc3ccccc3)cc2n1	·	–	–	62	2	·
COc1cccc(C(=O)Nc2ccc(-c3nnc(-c4ccco4)o3)cc2)c1	–	–	–	–	–	–
O=C(CCn1cccc1)Nc1cccc(F)c1	–	–	–	–	–	–
O=C(NCc1ccco1)c1cc2sccc2n1Cc1ccccc1	–	–	–	–	–	–
CC1CCCN(c2ccc(C(=O)NCC3CCCO3)cn2)C1 (stereo not given)	–	–	–	57.5	–	–
CCOc1ccc(NC(=O)CN(c2ccc(OC)cc2)S(C)(=O)=O)cc1	–	–	76.6	–	–	–
CC(C)(C)c1ccc(C(=O)N2CCC(C(=O)NCc3ccncc3)CC2)cc1	–	–	59.6	–	–	–
Cc1ccc2c(C)nc(NC3=NCN(Cc4ccccc4)CN3)nc2c1	40	–	–	–	–	–
CCC(=O)Nc1cccc(-c2nc3ccccc3c(=O)o2)c1	–	–	–	–	–	–
Nn1cnnc1SCC(=O)Nc1ccc(C2CCCCC2)cc1	–	–	–	53.6	–	–
